The values below come from PubChem BioAssay.

Experiment [1] is described as follows: Her2 expression decrease, cell viability multiplex – SKBR3 breast tumor cells, AlphaScreen, ATP viability, primary screen (AID 461;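 active means Her2 level under about 52% in both replicate screens, with viability over 70% of control, limit read from the data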;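 on Her2 level: lower value means less Her2 protein in the cells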;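 on viability: percent of carrier control wells set as 100% viability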). Particulars: SKBR3 Her2 protein level, 18-24 h, measured here: SKBR3 viability, ATP luminescence, at 10 µM. Background: In Alpha technology, singlet oxygen from a donor bead excites a nearby acceptor bead.
The target in experiment [2] is Receptor tyrosine-protein kinase erbB-2 (Homo sapiens) (UniProt P04626). The description is as above. The settings on record: 18-24 h, at 10 µM, stronger effect = lower value.
A short description of experiment [3]: reduced viability of SK-BR-3 breast cancer cells – cell-based, 24 h, human, pilot screen (AID 572;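 active means viability at or below 10% of carrier control in both of two separate runs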;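 further: compound exposure lasted between 18 and 24 h rather than exactly 24 h; 100% = carrier-treated control wells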). Particulars: SK-BR-3 viability, CellTiter-Glo luminescence, at 10 µM, stronger effect = lower value. (In general: In ATP-based viability assays light output follows the ATP content of the culture.)
A short description of experiment [4]: HUVEC growth inhibition – cell-based, human, primary screen (AID 575;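 active means viability at or below 30% in both replicate assays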;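 further: 100% = median of untreated cell wells with 0.1% DMSO on each plate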). The settings on record: HUVEC proliferation, CellTiter-Glo luminescence, 72 h; at 10 µM; stronger effect = lower value. An outline of the steps:
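Material: primary human umbilical vein endothelial cells / Schedule: 72 h exposure, 37 °C, 5% CO2, 30 min RT equilibration / Signal: ATP-based CellTiter-Glo luminescent read / Read-out basis: percent of median DMSO-control luminescence / Control set: 32 DMSO-only cell-control wells (high), 32 MePR drug-control wells (low) per plate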

Experiment [5] in a line: H69AR cell proliferation blockers – human, duplicate replicates, primary screen (AID 580).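 Further: 100% = mean luminescence of untreated wells and 0% = no signal.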 The settings on record: H69AR lung tumor cells viability, ATP luminescence, 72 h; at 10 µM; stronger effect = lower value.
Experiment [6] is described as follows: MRP1 drug-resistance reversers in H69AR cells – cell-based, doxorubicin co-treatment, pilot screen (AID 601;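 active means viability loss from added drug above about 55%, and viability with drug at most 40%, in both replicates, limit read from the data, passing the limit was not always enough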). Particulars: CellTiter-Glo, 72 h, at 10 µM; for differential viability (reversal): stronger effect = higher value.
A short description of experiment [7]: yeast transport mutant growth inhibition pilot in 384-well plates, post-Golgi transport modulator project (AID 636; in the data active means inhibition above about 31%). The settings on record: absorbance 615 nm, about 18 h, stronger effect = higher value.
Experiment [8] is described as follows: growth suppression of yeast trafficking mutant, preliminary HTS, modulators of trafficking downstream of Golgi apparatus project, 1536-format plate, OD 615 nm (AID 637; in the data active means inhibition above about 30%). The settings on record: yeast transport mutant growth, absorbance 615 nm, 18 h; stronger effect = higher value.
Where [9] appears, read: H69AR cells + 2 uM doxorubicin, measured here: viability with 2 uM doxorubicin, stronger effect = lower value.
[10] abbreviates: H69AR cells, compound alone cytotoxicity.

Active and inactive are the calls of the source.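 How the source made its calls, unless noted: active means viability at or under a set limit in both replicates, limit being median viability minus 3 SD (cut at about 48% in these data, passing the limit was not always enough); inconclusive means at or under the limit in just one replicate; inactive means at or above the limit in both replicates.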

Receptor tyrosine-protein kinase erbB-2 (Homo sapiens), sequence (P04626 whole entry, looked up): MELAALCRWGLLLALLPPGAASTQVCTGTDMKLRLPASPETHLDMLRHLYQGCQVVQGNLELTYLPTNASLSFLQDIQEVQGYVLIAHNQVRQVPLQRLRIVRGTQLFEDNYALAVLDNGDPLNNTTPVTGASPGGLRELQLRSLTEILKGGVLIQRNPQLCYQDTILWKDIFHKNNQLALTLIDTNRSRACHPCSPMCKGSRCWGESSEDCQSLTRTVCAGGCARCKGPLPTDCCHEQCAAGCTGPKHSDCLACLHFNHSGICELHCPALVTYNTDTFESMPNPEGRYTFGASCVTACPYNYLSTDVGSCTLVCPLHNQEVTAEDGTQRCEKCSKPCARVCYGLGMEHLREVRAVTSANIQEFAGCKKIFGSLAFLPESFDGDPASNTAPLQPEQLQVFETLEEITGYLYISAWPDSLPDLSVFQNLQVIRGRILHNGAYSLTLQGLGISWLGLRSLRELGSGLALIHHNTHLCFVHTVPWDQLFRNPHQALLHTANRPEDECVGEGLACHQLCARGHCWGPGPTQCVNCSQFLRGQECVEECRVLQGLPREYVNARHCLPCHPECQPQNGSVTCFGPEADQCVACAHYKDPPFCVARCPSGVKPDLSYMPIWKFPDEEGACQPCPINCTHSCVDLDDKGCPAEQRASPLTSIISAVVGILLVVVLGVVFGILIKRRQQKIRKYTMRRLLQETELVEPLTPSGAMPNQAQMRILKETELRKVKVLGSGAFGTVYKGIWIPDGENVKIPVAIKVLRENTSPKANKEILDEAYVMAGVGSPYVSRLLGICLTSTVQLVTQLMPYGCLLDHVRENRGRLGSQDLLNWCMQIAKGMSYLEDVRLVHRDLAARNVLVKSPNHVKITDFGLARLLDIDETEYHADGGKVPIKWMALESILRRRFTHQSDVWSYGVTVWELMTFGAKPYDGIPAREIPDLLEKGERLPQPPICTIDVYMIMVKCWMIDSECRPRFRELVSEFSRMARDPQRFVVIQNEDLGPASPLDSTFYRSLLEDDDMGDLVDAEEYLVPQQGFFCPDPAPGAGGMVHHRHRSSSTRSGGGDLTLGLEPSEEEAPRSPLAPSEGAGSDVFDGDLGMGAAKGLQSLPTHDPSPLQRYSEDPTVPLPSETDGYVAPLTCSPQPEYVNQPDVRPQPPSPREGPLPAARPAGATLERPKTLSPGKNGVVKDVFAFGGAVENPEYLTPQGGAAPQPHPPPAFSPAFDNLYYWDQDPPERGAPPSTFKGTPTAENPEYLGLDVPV

In general, viability refers to a read-out of living cells in per cent, often relative to untreated cells. In general, inhibition refers to the change of the read-out against control, counted positive when it falls. As to `Cc1cc(=O)n(-c2ccc3ccccc3n2)[nH]1`, the viability is 105% in experiment [1]; 105% (inactive) in experiment [3]; 53.6% (inactive) in experiment [4]; 73.4% (inactive) in experiment [5]; 76.2% in experiment [6] (setting [9]); 73.4% in experiment [6] (setting [10]). Also, the Her2 level in experiment [2] was 101% (inactive). The differential viability (reversal) in experiment [6] (H69AR cells + 2 uM doxorubicin) was -2.73% (inactive). For the same compound, the inhibition in experiment [7] was -5.73% (inactive); in experiment [8], 11.1% (inactive).

As to `Cc1nc2ccccc2c(=O)n1/N=C/c1ccncc1`, the viability in experiment [1] is 95%; in experiment [3] it was 95% (inactive); in experiment [4], 105% (inactive); in experiment [5] it was 103% (inactive); in experiment [6] (setting [9]) it was 91.1%; in experiment [6] (setting [10]) it was 103%. For the same compound, the Her2 level in experiment [2] is 99.5% (inactive). Further, in experiment [6] (H69AR cells + 2 uM doxorubicin), the differential viability (reversal) was 12.4% (inactive). The inhibition in experiment [7] is -6.13% (inactive); in experiment [8], -1.94% (inactive).

For the compound `CC(Oc1ccc(Cl)cc1Cl)c1nc(-c2ccc(NC(=O)c3cccnc3)cc2)no1` (stereo not given), the viability in experiment [1] was 93.5%; in experiment [3] it was 93.5% (inactive); in experiment [4], 55% (inactive); in experiment [5], 8.04% (active); in experiment [6] (setting [9]), 18.8%; in experiment [6] (setting [10]), 8.04%. Moreover, the Her2 level in experiment [2] was 74.5% (inactive). For the same compound, in experiment [6] (H69AR cells + 2 uM doxorubicin), the differential viability (reversal) was -10.7% (inactive). For the same compound, the inhibition is 0% (inactive) in experiment [7] and 22.2% (inactive) in experiment [8].

As for `O=C(O)C1CCCN1S(=O)(=O)c1ccc2ccccc2c1` (stereo not given), the viability in experiment [1] was 106%; in experiment [3], 106% (inactive); in experiment [4], 101% (inactive); in experiment [5], 95.6% (inactive); in experiment [6] (setting [9]) it was 108%; in experiment [6] (setting [10]), 95.6%. In addition, the Her2 level in experiment [2] is 110% (inactive). For the same compound, the differential viability (reversal) in experiment [6] (H69AR cells + 2 uM doxorubicin) is -12% (inactive). Besides, the figures for the inhibition in experiment [7] and in experiment [8] were 0.27% (inactive) and 9.51% (inactive), respectively.

In the case of `CCCCOC(=O)CN1C(=O)c2ccc(C(=O)OCCCC)cc2C1=O`, the viability in experiment [1] is 87%; in experiment [3], 87% (inactive); in experiment [4], 92.3% (inactive); in experiment [5], 106% (inactive); in experiment [6] (setting [9]), 95.3%; in experiment [6] (setting [10]) it was 106%. Besides, the Her2 level in experiment [2] was 94% (inactive). The differential viability (reversal) in experiment [6] (H69AR cells + 2 uM doxorubicin) was 10.4% (inactive). For the same compound, the inhibition in experiment [7] was -2.97% (inactive); in experiment [8], 0.82% (inactive).

On to `CCS(=O)(=O)N1CCCC(C(=O)NCc2cccc(OC)c2)C1` (stereo not given), for which the viability in experiment [1] was 106%; in experiment [3], 106% (inactive); in experiment [4], 98.1% (inactive); in experiment [5] it was 96.6% (inactive); in experiment [6] (setting [9]), 102%; in experiment [6] (setting [10]), 96.6%. The Her2 level in experiment [2] is 108% (inactive). The differential viability (reversal) in experiment [6] (H69AR cells + 2 uM doxorubicin) is -4.98% (inactive). The inhibition in experiment [7] is -5.2% (inactive); in experiment [8], 5.41% (inactive).

Take `CC(=O)c1ccc(OCC(O)CN2CC(C)OC(C)C2)cc1` (stereo not given): the viability in experiment [1] was 108%; in experiment [3], 108% (inactive); in experiment [4], 99.7% (inactive); in experiment [5] it was 105% (inactive); in experiment [6] (setting [9]), 91.3%; in experiment [6] (setting [10]) it was 105%. Further, the Her2 level in experiment [2] was 80.5% (inactive). Also, in experiment [6] (H69AR cells + 2 uM doxorubicin), the differential viability (reversal) is 14% (inactive). Further, the inhibition in experiment [7] was -5.19% (inactive); in experiment [8], 4.13% (inactive).

With `COC(=O)c1cc2oc(C)cc2n1CC(=O)Nc1ccc(C)c(C)c1`, the viability in experiment [1] was 85.5%; in experiment [3] it was 85.5% (inactive); in experiment [4], 59.5% (inactive); in experiment [5], 83.8% (inactive); in experiment [6] (setting [9]), 87.1%; in experiment [6] (setting [10]), 83.8%. In experiment [2], the Her2 level is 83% (inactive). The differential viability (reversal) in experiment [6] (H69AR cells + 2 uM doxorubicin) is -3.33% (inactive). The inhibition in experiment [7] is 0.51% (inactive); in experiment [8] it was -7% (inactive).

As to `CCOC(=O)c1ccc(COC(=O)CCc2nc3ccccc3[nH]c2=O)o1`, the viability in experiment [1] is 92%; in experiment [3] it was 92% (inactive); in experiment [4], 100% (inactive); in experiment [5], 92.1% (inactive); in experiment [6] (setting [9]) it was 96.2%; in experiment [6] (setting [10]) it was 92.1%. The Her2 level in experiment [2] is 96.5% (inactive). Further, the differential viability (reversal) in experiment [6] (H69AR cells + 2 uM doxorubicin) is -4.18% (inactive). For the same compound, the inhibition was -1.32% (inactive) in experiment [7] and 5.08% (inactive) in experiment [8].

As to `O=C(Nc1cccnc1)c1noc2c1CCCCC2`, the viability in experiment [1] was 110%; in experiment [3], 110% (inactive); in experiment [4], 105% (inactive); in experiment [5], 87.3% (inactive); in experiment [6] (setting [9]), 90.2%; in experiment [6] (setting [10]), 87.3%. For the same compound, the Her2 level in experiment [2] was 90% (inactive). The differential viability (reversal) in experiment [6] (H69AR cells + 2 uM doxorubicin) was -2.86% (inactive). Further, the results for the inhibition in experiment [7] and in experiment [8] were -0.66% (inactive) and 9.5% (inactive), respectively.

Turning to `CN1C(=O)CSc2ccc(NC(=O)N3CCN(c4ccccn4)CC3)cc21`, the viability in experiment [1] is 102%; in experiment [3], 102% (inactive); in experiment [4] it was 58.2% (inactive); in experiment [5], 91.3% (inactive); in experiment [6] (setting [9]), 79.1%; in experiment [6] (setting [10]), 91.3%. For the same compound, in experiment [2], the Her2 level was 88.5% (inactive). Moreover, in experiment [6] (H69AR cells + 2 uM doxorubicin), the differential viability (reversal) was 12.2% (inactive). Besides, the inhibition in experiment [7] is -0.4% (inactive); in experiment [8], 3.61% (inactive).

Consider `Nn1c(CSc2nc3ccccc3o2)nnc1CSc1nc2ccccc2o1`, for which the viability in experiment [1] is 86%; in experiment [3], 86% (inactive); in experiment [4] it was 115% (inactive); in experiment [5], 103% (inactive); in experiment [6] (setting [9]), 78.6%; in experiment [6] (setting [10]) it was 103%. The Her2 level in experiment [2] is 94.5% (inactive). Also, in experiment [6] (H69AR cells + 2 uM doxorubicin), the differential viability (reversal) was 24.1% (inactive). Further, the inhibition in experiment [7] is -4.4% (inactive); in experiment [8] it was -1.8% (inactive).

Take `CN=C1CC(C)(C)CC(=O)/C1=C(/O)CCC(=O)NC`: the viability in experiment [1] was 104%; in experiment [3], 104% (inactive); in experiment [4], 95.5% (inactive); in experiment [5], 102% (inactive); in experiment [6] (setting [9]) it was 92.1%; in experiment [6] (setting [10]), 102%. Moreover, in experiment [2], the Her2 level was 84% (inactive). For the same compound, the differential viability (reversal) in experiment [6] (H69AR cells + 2 uM doxorubicin) was 10.2% (inactive). For the same compound, the inhibition in experiment [7] was -2.63% (inactive); in experiment [8] it was -3.97% (inactive).

As to `O=C(COC(=O)c1ccc(S(=O)(=O)Nc2ccccc2)cc1)NCCN1C(=O)CSC1=O`, the viability was 107% in experiment [1]; 107% (inactive) in experiment [3]; 100% (inactive) in experiment [4]; 95.3% (inactive) in experiment [5]; 86% in experiment [6] (setting [9]); 95.3% in experiment [6] (setting [10]). In experiment [2], the Her2 level was 108% (inactive). Also, in experiment [6] (H69AR cells + 2 uM doxorubicin), the differential viability (reversal) was 9.27% (inactive). In addition, the inhibition in experiment [7] is -5.07% (inactive); in experiment [8] it was -3.93% (inactive).

As to `CCOC(=O)/C=C1\SCC(=O)N1Cc1ccc(Br)cc1`, the viability was 112% in experiment [1]; 112% (inactive) in experiment [3]; 79.5% (inactive) in experiment [4]; 97.3% (inactive) in experiment [5]; 93.3% in experiment [6] (setting [9]); 97.3% in experiment [6] (setting [10]). The Her2 level in experiment [2] is 94% (inactive). Moreover, the differential viability (reversal) in experiment [6] (H69AR cells + 2 uM doxorubicin) was 3.96% (inactive). In addition, the values for the inhibition in experiment [7] and in experiment [8] were -7.67% (inactive) and 4.13% (inactive), respectively.
